In ChEMBL document CHEMBL3227917, “Structure-activity relationships of dimeric Catharanthus alkaloids. 2. Experimental antitumor activities of N-substituted deacetylvinblastine amide (vindesine) sulfates” (J Med Chem, 1979):

Columns and labels:
[1] = Antitumor activity against mouse Gardner lymphosarcoma allografted in C3H mouse assessed as tumor growth inhibition at 0.20 mg/kg, ip administered daily for 8 to 10 days; format: functional; conditions: route intraperitoneal, read-out: TGI
Outline: (§1)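 Gardner lymphosarcoma in C3H mice; sulfate salts unless noted, given ip daily for 8–10 days, treatment starting 8 days after tumor implantation. Tumor growth inhibition scored as –, 0–25%; +, 26–50%; ++, 51–75%; +++, 76–100%; T, lethal to ≥5 of 10 animals per group. Average of one or more tests.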

Mus musculus [2] = assay: Toxicity in C3H mouse allografted with mouse Gardner lymphosarcoma assessed as lethality at 0.40 mg/kg, ip administered daily for 8 to 10 days; format: organism-based; design: dose 0.4 mg/kg, route intraperitoneal; conditions: in vivo, 0.4 mg/kg
Outline: (§2)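 Tumor-bearing mice given sulfate salts ip daily for 8–10 days; values are the average of one or more tests. Toxic means lethal to ≥5 of 10 animals per group.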

Mus musculus [3] = assay: Toxicity in AKR mouse allografted with mouse Ridgway osteogenic sarcoma assessed as lethality at 0.20 mg/kg, ip administered daily for 8 to 10 days compound treatment commenced 8 days after tumor implantation; format: organism-based; design: dose 0.2 mg/kg, route intraperitoneal; conditions: in vivo, 0.2 mg/kg; outline: as §2
[4] = Antitumor activity against mouse Gardner lymphosarcoma allografted in C3H mouse assessed as tumor growth inhibition at 0.10 mg/kg, ip administered daily for 8 to 10 days; format: functional; conditions: route intraperitoneal, read-out: TGI; outline: as §1
[5] = Antitumor activity against mouse Ridgway osteogenic sarcoma allografted in AKR mouse assessed as tumor growth inhibition at 0.10 mg/kg, ip administered daily for 8 to 10 days compound treatment commenced 8 days after tumor implantation; format: functional; conditions: route intraperitoneal, read-out: TGI
Mus musculus [6] = assay: Toxicity in AKR mouse allografted with mouse Ridgway osteogenic sarcoma assessed as lethality at 0.40 mg/kg, ip administered daily for 8 to 10 days compound treatment commenced 8 days after tumor implantation; format: organism-based; design: dose 0.4 mg/kg, route intraperitoneal; conditions: in vivo, 0.4 mg/kg; outline: as §2
Mus musculus [7] = assay: Toxicity in C57BL/6 mouse allografted with mouse B16 cells assessed as animal death at 1.20 mg/kg, ip administered on days 1,5 and 9; format: organism-based; design: dose 1.2 mg/kg, route intraperitoneal; conditions: in vivo, 1.2 mg/kg
Outline: (§3)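 B16 melanoma cells (10⁶ inoculum) implanted ip in C57BL/6 mice; groups of 10. Sulfate salts unless noted, given ip on days 1, 5 and 9. Single test. Survival prolongation is expressed as percent versus controls, with survivors counted on day 60. Toxic means deaths of ≥5 of 10 animals before the first control death.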

B16 [8] = assay: Antitumor activity against mouse B16 cells allografted in C57BL/6 mouse assessed as prolongation of host survival at 0.90 mg/kg, ip administered on days 1,5 and 9; format: functional; conditions: route intraperitoneal; outline: as §3
B16 [9] = assay: Antitumor activity against mouse B16 cells allografted in C57BL/6 mouse assessed as prolongation of host survival at 0.60 mg/kg, ip administered on days 1,5 and 9; format: functional; conditions: route intraperitoneal; outline: as §3
[10] = Antitumor activity against mouse Gardner lymphosarcoma allografted in C3H mouse assessed as tumor growth inhibition at 0.40 mg/kg, ip administered daily for 8 to 10 days; format: functional; conditions: route intraperitoneal, read-out: TGI; outline: as §1
[11] = Antitumor activity against mouse Gardner lymphosarcoma allografted in C3H mouse assessed as tumor growth inhibition at 0.30 mg/kg, ip administered daily for 8 to 10 days; format: functional; conditions: route intraperitoneal, read-out: TGI; outline: as §1
[12] = Antitumor activity against mouse Gardner lymphosarcoma allografted in C3H mouse assessed as tumor growth inhibition at 0.5 mg/kg, ip administered daily for 8 to 10 days; format: functional; conditions: route intraperitoneal, read-out: TGI; outline: as §1
[13] = Antitumor activity against mouse Gardner lymphosarcoma allografted in C3H mouse assessed as tumor growth inhibition at 0.25 mg/kg, ip administered daily for 8 to 10 days; format: functional; conditions: route intraperitoneal, read-out: TGI; outline: as §1
[14] = Antitumor activity against mouse Gardner lymphosarcoma allografted in C3H mouse assessed as tumor growth inhibition at 0.125 mg/kg, ip administered daily for 8 to 10 days; format: functional; conditions: route intraperitoneal, read-out: TGI; outline: as §1
[15] = Antitumor activity against mouse Gardner lymphosarcoma allografted in C3H mouse assessed as tumor growth inhibition at 0.05 mg/kg, ip administered daily for 8 to 10 days; format: functional; conditions: route intraperitoneal, read-out: TGI; outline: as §1
Mus musculus [16] = assay: Toxicity in C3H mouse allografted with mouse Gardner lymphosarcoma assessed as lethality at 0.20 mg/kg, ip administered daily for 8 to 10 days; format: organism-based; design: dose 0.2 mg/kg, route intraperitoneal; conditions: in vivo, 0.2 mg/kg; outline: as §2
Mus musculus [17] = assay: Toxicity in C3H mouse allografted with mouse Gardner lymphosarcoma assessed as lethality at 0.30 mg/kg, ip administered daily for 8 to 10 days; format: organism-based; design: dose 0.3 mg/kg, route intraperitoneal; conditions: in vivo, 0.3 mg/kg; outline: as §2
[18] = Antitumor activity against mouse Ridgway osteogenic sarcoma allografted in AKR mouse assessed as tumor growth inhibition at 0.05 mg/kg, ip administered daily for 8 to 10 days compound treatment commenced 8 days after tumor implantation; format: functional; conditions: route intraperitoneal, read-out: TGI
[19] = Antitumor activity against mouse Ridgway osteogenic sarcoma allografted in AKR mouse assessed as tumor growth inhibition at 0.20 mg/kg, ip administered daily for 8 to 10 days compound treatment commenced 8 days after tumor implantation; format: functional; conditions: route intraperitoneal, read-out: TGI
[20] = Dissociation constant, pKa of the compound; format: physicochemical
Outline: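 Electrometric titration in 66% aqueous DMF.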

[21] = Antitumor activity against mouse Ridgway osteogenic sarcoma allografted in AKR mouse assessed as tumor growth inhibition at 0.40 mg/kg, ip administered daily for 8 to 10 days compound treatment commenced 8 days after tumor implantation; format: functional; conditions: route intraperitoneal, read-out: TGI

Compound | inhibition in vivo at 0.2 mg/kg [1] | Activity (Mus musculus [2]) | Activity (Mus musculus [3]) | inhibition in vivo at 0.1 mg/kg [4] | inhibition in vivo at 0.1 mg/kg [5] | Activity (Mus musculus [6]) | other results
CCNC(=O)[C@@]1(O)[C@H](O)[C@]2(CC)C=CCN3CC[C@@]4(c5cc([C@@]6(C(=O)OC)C[C@@H]7CN(CCc8c6[nH]c6ccccc86)C[C@](O)(CC)C7)c(OC)cc5N(C)[C@@H]14)[C@@H]32.O=S(=O)(O)O | 76% | Toxic | Toxic | 0% | 0% | Toxic | 
CC[C@]1(O)C[C@H]2CN(CCc3c([nH]c4ccccc34)[C@@](C(=O)OC)(c3cc4c(cc3OC)N(C)[C@H]3[C@@](O)(C(=O)NCCS)[C@H](O)[C@]5(CC)C=CCN6CC[C@]43[C@@H]65)C2)C1.O=S(=O)(O)O | 26% |  |  | 0% |  |  | Activity (Mus musculus [7]): Toxic; survival at 0.9 mg/kg (B16 [8]): 141%; survival at 0.6 mg/kg (B16 [9]): 170%; inhibition in vivo at 0.4 mg/kg [10]: 76%; inhibition in vivo at 0.3 mg/kg [11]: 51%
CC[C@]1(O)C[C@H]2CN(CCc3c([nH]c4ccccc34)[C@@](C(=O)OC)(c3cc4c(cc3OC)N(C)[C@H]3[C@@](O)(C(=O)NCCNC(C)=O)[C@H](OC(C)=O)[C@]5(CC)C=CCN6CC[C@]43[C@@H]65)C2)C1 |  |  |  |  |  |  | inhibition in vivo at 0.5 mg/kg [12]: 76%; inhibition in vivo at 0.25 mg/kg [13]: 51%; inhibition in vivo at 0.125 mg/kg [14]: 0%
C=CC(=O)OCCNC(=O)[C@@]1(O)[C@H](O)[C@]2(CC)C=CCN3CC[C@@]4(c5cc([C@@]6(C(=O)OC)C[C@@H]7CN(CCc8c6[nH]c6ccccc86)C[C@](O)(CC)C7)c(OC)cc5N(C)[C@@H]14)[C@@H]32 |  | Toxic |  | 76% |  |  | inhibition in vivo at 0.05 mg/kg [15]: 51%; Activity (Mus musculus [16]): Toxic
CC[C@]1(O)C[C@H]2CN(CCc3c([nH]c4ccccc34)[C@@](C(=O)OC)(c3cc4c(cc3OC)N(C)[C@H]3[C@@](O)(C(=O)N(C)C)[C@H](O)[C@]5(CC)C=CCN6CC[C@]43[C@@H]65)C2)C1.O=S(=O)(O)O | 26% | Toxic | Toxic |  | 0% | Toxic | Activity (Mus musculus [17]): Toxic
CC[C@]1(O)C[C@H]2CN(CCc3c([nH]c4ccccc34)[C@@](C(=O)OC)(c3cc4c(cc3OC)N(C)[C@H]3[C@@](O)(C(=O)NC(C)C)[C@H](O)[C@]5(CC)C=CCN6CC[C@]43[C@@H]65)C2)C1.O=S(=O)(O)O |  | Toxic | Toxic | 0% | 76% | Toxic | Activity (Mus musculus [16]): Toxic; inhibition in vivo at 0.05 mg/kg [18]: 0%
CC[C@]1(O)C[C@H]2CN(CCc3c([nH]c4ccccc34)[C@@](C(=O)OC)(c3cc4c(cc3OC)N(C)[C@H]3[C@@](O)(C(=O)NCCN(C)C)[C@H](O)[C@]5(CC)C=CCN6CC[C@]43[C@@H]65)C2)C1 | 0% |  |  |  |  |  | inhibition in vivo at 0.2 mg/kg [19]: 0%; inhibition in vivo at 0.4 mg/kg [10]: 0%; pKa [20]: 8.5; inhibition in vivo at 0.4 mg/kg [21]: 51%
